Measurements pooled from the literature.
Compare with care: the assays were run in different laboratories.
Cell line: HepG2
Observed: cell growth or viability

CN(C)c1cc(NC(=O)Cc2ccn(C)n2)c(O)c2c1C[C@H]1C[C@H]3[C@H](N(C)C)C(O)=C(C(N)=O)C(=O)[C@@]3(O)C(O)=C1C2=O  IC50 (ATP luminescence; 72 h): > 200 µg/mL
COc1ccc(-c2cc(-c3c(OC)cccc3OC)c3c(=O)[nH]c(=O)[nH]c3n2)cc1  IC50 (MTT; 48 h): 36.5 µM
CN(C)c1cc(NC(=O)Cc2cnccn2)c(O)c2c1C[C@H]1C[C@H]3[C@H](N(C)C)C(O)=C(C(N)=O)C(=O)[C@@]3(O)C(O)=C1C2=O  IC50 (ATP luminescence; 72 h): > 200 µg/mL
COc1cccc2c1C(=O)c1c(O)c3c(c(O)c1C2=O)C[C@@](O)(C(=O)CO)C[C@@H]3O[C@H]1C[C@H](N)[C@H](O)[C@H](C)O1  IC50 (MTT; 72 h): 0.355 µM
CN(C)c1cc(NC(=O)Cc2ccccc2)c(O)c2c1C[C@H]1C[C@H]3[C@H](N(C)C)C(O)=C(C(N)=O)C(=O)[C@@]3(O)C(O)=C1C2=O  IC50 (ATP luminescence; 72 h): 63.7 µg/mL
CCCOc1nc(-c2cccc(O)c2)cc(-c2cc3ccccc3nc2N2CCOCC2)c1C#N  IC50 (MTT; 72 h): 0.269 µM
Cc1nc(Nc2ncc(C(=O)Nc3c(C)cccc3Cl)s2)cc(N2CCN(CCO)CC2)n1  IC50 (MTT; 24 h): 60.8 µM
CN(C)c1cc(NC(=O)Cc2ccncc2)c(O)c2c1C[C@H]1C[C@H]3[C@H](N(C)C)C(O)=C(C(N)=O)C(=O)[C@@]3(O)C(O)=C1C2=O  IC50 (ATP luminescence; 72 h): > 200 µg/mL
COc1ccc(-c2cc(-c3cc(OC)ccc3OC)c3c(=O)[nH]c(=O)[nH]c3n2)cc1  IC50 (MTT; 48 h): 13.1 µM
O=C(C=Cc1ccccc1)Nc1cc(-c2ccnc(N3CCC(O)CC3)c2)ccn1  IC50 (MTT; 72 h): 0.111 µM
Clc1ccc(-c2nnc(Nc3ccc(C4=NNC(c5ccc(Cl)cc5)C4)cc3)c3ccccc23)cc1 (centres unmarked)  IC50 (MTT; 72 h): 0.8 µM
COc1nc(NCc2cn(-c3ccc(C(=O)Nc4ccccc4)cc3)nn2)nc(OC)n1  IC50 (MTT; 72 h): 1.48 µM
Cc1ccc(-c2cc(-c3ccc(N(C)C)cc3)c3c(=O)n(C)c(=O)n(C)c3n2)cc1  IC50 (MTT; 48 h): 14.4 µM
COc1ccc2[nH]c(C(=O)Nc3nc(CC(=O)O)cs3)cc2c1  IC50 (MTT; 24 h): 59.8 µM
CN(C)c1cc(NC(=O)Cc2ccccn2)c(O)c2c1C[C@H]1C[C@H]3[C@H](N(C)C)C(O)=C(C(N)=O)C(=O)[C@@]3(O)C(O)=C1C2=O  IC50 (ATP luminescence; 72 h): > 200 µg/mL
COc1ccc(-c2cc(-c3cccc(Br)c3)c3c(=O)n(C)c(=O)n(C)c3n2)cc1  IC50 (MTT; 48 h): 12.4 µM
O=C(Cc1csc(NC(=O)c2cc3ccccc3[nH]2)n1)NO  IC50 (MTT; 24 h): 67.9 µM
COc1ccc(-c2cc(-c3ccc(OC)cc3)c3c(=O)[nH]c(=O)[nH]c3n2)cc1  IC50 (MTT; 48 h): 9.62 µM
CN(C)c1cc(NC(=O)CNC(C)(C)C)c(O)c2c1C[C@H]1C[C@H]3[C@H](N(C)C)C(O)=C(C(N)=O)C(=O)[C@@]3(O)C(O)=C1C2=O  IC50 (ATP luminescence; 72 h): > 200 µg/mL
Cc1ccc(-c2cc(-c3ccc(Cl)c(F)c3)c3c(=O)n(C)c(=O)n(C)c3n2)cc1  IC50 (MTT; 48 h): 38.8 µM
CN(C)c1cc(NC(=O)CCc2cccnc2)c(O)c2c1C[C@H]1C[C@H]3[C@H](N(C)C)C(O)=C(C(N)=O)C(=O)[C@@]3(O)C(O)=C1C2=O  IC50 (ATP luminescence; 72 h): > 200 µg/mL
COc1ccc(-c2cc(-c3c(OC)cccc3OC)c3c(=O)n(C)c(=O)n(C)c3n2)cc1  IC50 (MTT; 48 h): 10.5 µM
CCOc1nc(-c2cccc(O)c2)cc(-c2cc3ccccc3nc2N2CCOCC2)c1C#N  IC50 (MTT; 72 h): 0.132 µM
